Bioassay records deposited in PubChem BioAssay by several laboratories.
Hits are enriched below; roughly 2.5% of the tested compounds scored in any of these assays.
MC4R antagonist = human MC4R antagonism in cAMP assay. P32245. MC4R-expressing cells, MTII-stimulated cAMP, LANCE TR-FRET. inhibition, % at 6.5 µM. 0.48% of 360,000 active;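 active = inhibition above its plate's cutoff, the mean of tested wells on that plate plus 3 SD, cut at about 29% in these data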;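 also: 0% = Melanotan II alone and 100% = Melanotan II plus saturating MCL0020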
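System: U2OS-MC4R stable cell line; Technique: Eu-cAMP/anti-cAMP TR-FRET, emission 671 nm; Repeats: single well per compound; Also added: Melanotan II; Dosing: one concentration, 6.5 µM nominal; Schedule: 30-min compound, 1-h challenge, 1-h detection, room temperature.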
PG9 binder = small molecules binding HIV-1 gp120 antibody PG9; TR-FRET gp120-PG9 antibody binding; AID 624416; inhibition, % at 6.7 µM; 0.43% of 360,000 active; in the data active = inhibition above about 8.5%
NTR1 ag = NTR1 (human) agonism; AID 493036; NTR1-U2OS beta-arrestin-GFP spot imaging, agonist mode; activation, % at 20 µM; 0.17% of 330,000 active; P30989;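 active = activation at or above 40% of the spot to cytoplasm intensity ratio, with at least 20 cells analyzed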;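 also: 0% = DMSO without peptide and 100% = 100 nM NTR1 peptide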
MC4R barr agon = activates human MC4R beta-arrestin recruitment; 0.98% of 360,000 active; AID 540308; U2OS MC4R beta-arrestin complementation, luminescence; percent of melanotan II response, DMSO zero; activation, % at 8.9 µM; P32245;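 active = activation above a per-plate cutoff, the mean activation of sample wells on that plate plus 3 SD, cut at about 8% in these data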
NR1D1 modulator = Rev-erb alpha (human) modulation; Rev-erbα–FITC-DNA binding, fluorescence polarization, 90 min; activity, % at 10 µM; 0.79% of 370,000 active; AID 1259318;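 active = activity above about 14%, limit read from the data; passing the limit was not always enough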;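 also: 0% = DMSO wells with 35 nM protein and 100% = DMSO wells with 750 nM protein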
Target sequence (P20393 whole entry, looked up): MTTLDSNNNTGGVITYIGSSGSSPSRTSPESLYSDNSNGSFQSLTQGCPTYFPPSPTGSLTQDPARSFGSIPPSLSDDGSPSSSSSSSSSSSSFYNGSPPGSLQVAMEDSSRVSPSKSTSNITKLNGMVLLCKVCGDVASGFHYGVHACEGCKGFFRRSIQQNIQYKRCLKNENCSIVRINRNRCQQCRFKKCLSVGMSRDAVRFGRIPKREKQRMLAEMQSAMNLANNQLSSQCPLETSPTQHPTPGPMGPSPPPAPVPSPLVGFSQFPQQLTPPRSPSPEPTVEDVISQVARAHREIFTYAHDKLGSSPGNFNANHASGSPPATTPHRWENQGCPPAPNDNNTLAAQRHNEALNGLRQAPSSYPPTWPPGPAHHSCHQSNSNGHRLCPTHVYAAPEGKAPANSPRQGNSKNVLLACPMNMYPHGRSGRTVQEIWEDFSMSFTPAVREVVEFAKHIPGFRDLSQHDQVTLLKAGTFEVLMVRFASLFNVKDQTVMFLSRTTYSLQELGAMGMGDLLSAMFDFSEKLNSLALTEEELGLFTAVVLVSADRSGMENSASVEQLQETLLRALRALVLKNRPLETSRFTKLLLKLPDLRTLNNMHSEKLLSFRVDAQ
NR1D1 mod conf = Rev-erb alpha (human) modulation, hit confirmation; activation, % at 25 µM; Rev-erb alpha FITC-DNA binding, fluorescence polarization, 90 min; 61% of 3,000 active; shares compounds with NR1D1 modulator;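 active = activation at or above a set limit, or at least 3 SD above the negative control mean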;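 also: 0% = 35 nM protein with DMSO and 100% = 750 nM protein high control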
RORg DNA counter = affects RORgamma DNA binding in a Rev-erb alpha counter-screen; IC50, µM; purified RORgamma protein-FITC-DNA binding, fluorescence polarization; shares compounds with NR1D1 modulator; 8% of 910 active;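 active = Compounds whose fitted half-maximal concentration for disrupting protein-DNA binding is below 10 micromolar; the record names Rev-erb in its text, so the target is in doubt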
The depositor's hits bear a star; nt = no result given.

SMILES	MC4R antagonist	PG9 binder	NTR1 ag	MC4R barr agon	NR1D1 modulator	NR1D1 mod conf	others
Cc1cc(-c2ccccc2)nc2oc3c(c12)NC(=O)CN(c1ccccc1)C3=O	9	-1	0	-2	23*	35*	RORg DNA counter=1.1*
COc1ccc(C=Cc2ccc3ccccc3n2)c(OC)c1	-14	-3	nt	-2	20*	9
CCOC(=O)Cn1cc(CN2CCS(=O)(=O)N(Cc3ccccc3)C(C(=O)OC)C2)nn1 (stereo not drawn)	nt	nt	nt	nt	5	nt
CC(C)(C)C(=O)Nc1cc(S(=O)(=O)N2CCCCC2)ccc1N1CCCCC1	6	-3	4	-1	39*	38*	RORg DNA counter=>40
COc1ccc(NC(=O)CNC(=O)Cn2c(C)cc3ccccc3c2=O)cc1OC	7	0	2	-2	-4	nt
O=C(O)CCN1C(=O)c2ccc(NC(=O)c3cccs3)cc2C1=O	2	2	0	-2	-1	nt
CC(C)c1[nH]nc2c1C(c1cccc(C(F)(F)F)c1)NC2=O (stereo not drawn)	nt	1	nt	nt	-4	nt
Cc1cc(C)n2[nH]c(=O)c(N=Nc3ccc(S(N)(=O)=O)cc3)c2n1	-30	-13	-1	-2	12	nt
COC(=O)C[C@@H]1CC[C@H]2[C@H](COc3ccc(NC(=O)Nc4ccc(Cl)cc4)cc3C(=O)N2C)O1	nt	nt	nt	nt	6	nt
Cc1cc(-c2n[nH]c(=S)n2N=Cc2c3ccccc3cc3ccccc23)n[nH]1	nt	nt	nt	nt	5	nt
Cc1c(Br)ccc(NC(=O)Cn2nc(-c3cccs3)ccc2=O)c1C	7	1	4	1	50*	42*	RORg DNA counter=>40
Cc1ccc(-c2nc3ccccc3s2)cc1NC(=S)NC(=O)/C=C/c1ccco1	-6	0	2	0	-5	nt
COc1ccc(C)cc1NC(=O)c1sc2ncn(CC(=O)N3CCCCC3)c(=O)c2c1C	7	1	2	-1	29*	24*
O=C(/C=C/c1ccc(OCCCF)cc1)Nc1ccnc(-c2cccnc2)n1	12	8	11	0	24*	22*
Cc1cccc(-c2cccc3c4c([nH]c23)[C@@H]2C[C@H](N(C)C(=O)c3ccccc3F)[C@H]([C@H](C)O)CN2CC4)c1	nt	nt	nt	nt	6	nt
COc1ccc(CN2CCC(CNC(=O)Nc3ccc(C)c(F)c3)CC2)cc1	nt	nt	nt	nt	-1	nt
CC1=Nc2ccccc2/C1=C/c1c(N)n2c(S(=O)(=O)C(C)C)nsc2nc1=O	12	-2	0	-3	-2	nt
C[C@H]1[C@H](NC(=O)/C(=N/OC(C)(C)C(=O)O)c2csc(N)n2)C(=O)N1S(=O)(=O)O (stereo in doubt)	nt	nt	nt	nt	-3	nt
Cc1cc(F)ccc1S(=O)(=O)Nc1nc2ccccc2nc1Cl	8	2	-1	0	9	nt
O=C(/C=C/c1cccc2ccccc12)NCCC1=CCCCC1	0	-1	1	4	29*	38*	RORg DNA counter=>40
Cc1nn(-c2ccccc2)c2nc(N)c(C#N)c(-c3ccc(F)cc3)c12	11	-1	14	0	5	nt
CC(C)CC(=O)Nc1ccc(C(=O)Cn2nc(C(=O)O)c3ccccc3c2=O)cc1	9	0	0	-1	6	nt
C[C@H]1[C@@H](NC(=O)C#Cc2ccccc2)CC[C@@]23CCCN2C(=O)CCC[C@@H]13	nt	nt	nt	nt	1	nt
O=[N+]([O-])c1ccc(N/N=C/c2sc(N3CCOCC3)nc2-c2ccccc2)c(S(=O)(=O)Nc2ccccc2Cl)c1	7	0	nt	-1	24*	2
CC(=O)c1c(N2CCOCC2)nc2ccc(Cl)cc2c1-c1ccccc1	13	0	16	-1	31*	28*
SMILES	MC4R antagonist	PG9 binder	NTR1 ag	MC4R barr agon	NR1D1 modulator	NR1D1 mod conf	others
O=C(NCC1CCCO1)c1nn2c(C(F)(F)F)cc(-c3cccs3)nc2c1Br (stereo not drawn)	-1	1	0	-1	26*	18*
Cc1ccc(-c2oc3ncnc(N)c3c2-c2ccc(C)cc2)cc1	-7	6	3	4	20*	8
O=C(CSc1nnc(-c2cccnc2)n1-c1ccc(Cl)cc1)c1ccc2ccccc2c1	nt	nt	nt	nt	-5	nt
CN1C(=O)c2cccc3c(N(C)C)ccc(c23)C1=O	-9	-5	1	-1	27*	29*
COc1ccc(N2C(=O)c3cccc4c(N(C)CCO)ccc(c34)C2=O)cc1	2	-3	3	1	42*	36*	RORg DNA counter=>40
COc1ccc(OC)c(S(=O)(=O)N2CCCCC2C(=O)N2CCN(c3ccccc3F)CC2)c1 (stereo not drawn)	nt	nt	nt	nt	3	nt
CC1CC(C)CN(S(=O)(=O)c2ccc3c(c2)n(C)c(=O)c(=O)n3C)C1 (stereo not drawn)	-4	2	-2	-2	66*	0
CC(=O)N1c2ccccc2C(C)=NCC1C(=O)NC1CCCCC1 (stereo not drawn)	nt	nt	nt	nt	0	nt
Cc1ccc(-n2c(SCc3nc4ccccc4[nH]3)nnc2-c2ccccn2)cc1	nt	nt	nt	nt	6	nt
Cc1ccccc1NC(=O)CSc1nc2cc3c(cc2cc1C)CCC3	-19	-2	5	3	102*	23*
CCSc1nnc(NC(=O)c2cnccn2)s1	nt	nt	1	nt	nt	nt
CCCCCCC(=O)n1ccc2ccc(-c3ccc4ccn(Cc5ccc(OC)cc5)c4c3)cc21	nt	nt	nt	nt	-2	nt
Cc1cc(-c2nc3cccnc3s2)ccc1NS(=O)(=O)c1ccc2c(c1)OCCO2	1	2	-2	4	25*	-4
O=c1c2ccccc2n(Cc2ccco2)n1[C@@H](Cc1ccccc1)Cn1cc(-c2ccc(-c3ccccc3)cc2)nn1	nt	nt	nt	nt	5	nt
O=c1c2ccccc2sc2ccc(Cl)cc12	-1	-1	0	0	80*	77*	RORg DNA counter=>40
CC(=O)c1cnc2cc(-c3ccc(Cl)cc3)nn2c1C	2	1	2	1	28*	10
Cc1cc(/C=C/c2ccc3cc(N(C)C)ccc3[n+]2C)c(C)n1-c1ccccc1	nt	nt	nt	nt	-28	nt
COc1ccc2cc3cc(C(=O)Nc4ccc(F)cc4)sc3nc2c1	nt	nt	nt	nt	-18	nt
Cc1ccc(OCC(=O)O/N=C(\N)c2ccncc2)cc1C	-2	1	2	-2	22*	-3
CC(=O)OC12CCCN(C1)/C(=C/c1cccc(Cl)c1)C2 (stereo not drawn)	nt	nt	nt	nt	1	nt
CSc1ccc(-c2ccc3c(c2)c(Sc2ccccc2)c(-c2ccccc2)n3C)cc1	nt	-1	nt	nt	17*	25*
CC(C)CSc1nnc2c3ccccc3n(C)c2n1	14	-3	4	7	20*	15
Cc1cc(C)n2nc(-c3ccc(Cl)cc3)cc2n1	-5	-1	5	0	65*	52*	RORg DNA counter=>40
